Screening data deposited in PubChem by Sanford-Burnham Center for Chemical Genomics.
Compounds with a hit are over-represented: about 1.9% of the library has one in this group of screens.
LMPTP block – LMPTP phosphatase inhibitors, primary screen, biochemical, fluorescence intensity, uHTS. recombinant LMPTP-A, OMFP fluorogenic substrate. hit rate 0.22% among 360,000. AID 651560, 2012. Low molecular weight phosphotyrosine protein phosphatase (Homo sapiens), P24666. inhibition, % at 20 µM;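 active = compounds that cut the enzyme signal by at least half of the control window in the single-dose screen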;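 note: plate controls were DMSO wells with enzyme plus substrate for no effect and substrate without enzyme for full effect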
Target sequence (P24666 whole entry, looked up): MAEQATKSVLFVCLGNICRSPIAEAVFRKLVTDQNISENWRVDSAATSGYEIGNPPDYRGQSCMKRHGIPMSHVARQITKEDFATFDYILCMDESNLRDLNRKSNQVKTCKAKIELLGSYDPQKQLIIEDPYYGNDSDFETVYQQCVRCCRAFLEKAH
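test system = LMPTP-A | amount = 0.625 nM LMPTP-A final | reagent = fluorogenic phosphatase substrate OMFP at 400 µM final | incubation = 50 min at room temperature | benchmarks = no-enzyme low control, uninhibited high control | medium = Bis-Tris pH 6.0, DTT, detergent | signal = fluorescence intensity of OMFP turnover product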
FAS TE block – FAS thioesterase domain inhibitors, primary screen, biochemical, fluorescence intensity, uHTS; Fatty acid synthase (Homo sapiens), P49327; recombinant FAS-TE, OMFH fluorogenic substrate, fluorescence endpoint; inhibition, % at 15 µM; hit rate 0.67% among 360,000; AID 602261, 2012;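 active = compounds whose normalised, plate-corrected inhibition of enzyme fluorescence in the single-dose primary screen is 50% or more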;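 note: 0% = DMSO with enzyme and 100% = substrate without enzyme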
SUMO1-SIM PPI – modulators of SUMO1 protein-protein interactions, primary screen, biochemical, uHTS; SUMO1 binding to a labelled peptide, TR-FRET, 1 h; inhibition, % at 20 µM; hit rate 0.33% among 360,000; in the data active = inhibition above about 37%
Target sequence (P63165 whole entry, looked up): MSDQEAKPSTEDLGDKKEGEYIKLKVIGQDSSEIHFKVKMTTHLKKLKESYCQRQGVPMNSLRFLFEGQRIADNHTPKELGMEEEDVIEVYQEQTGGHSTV
STEP inh – STEP phosphatase inhibitors, primary screen, biochemical, fluorescence intensity, uHTS. recombinant STEP, OMFP fluorogenic substrate. AID 588621, 2011. inhibition, % at 20 µM. hit rate 0.25% among 360,000;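 active = inhibition at 20 µM, scaled per plate between control wells, above about 37%, limit read from the data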;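 note: 0% = DMSO with enzyme and substrate and 100% = substrate only without enzyme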
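Material: STEP (striatal-enriched tyrosine phosphatase) enzyme, cell-free | Medium: 50 mM Bis-Tris pH 6.0 with 2.5 mM DTT and 0.005% Tween 20 | Read-out: Percent inhibition scaled to no-enzyme and uninhibited-enzyme controls, plate-pattern corrected | Signal: Fluorescence read at 480 nm ex / 540 nm em | Times: 20 min reaction, room temperature, in the dark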
Scp1 inh – Scp-1 phosphatase inhibitors, primary screen, biochemical, colorimetric, uHTS | inhibition, % at 20 µM | Recombinant Scp1, phosphopeptide, malachite green phosphate absorbance | Carboxy-terminal domain RNA polymerase II polypeptide A small phosphatase 1 (Homo … | hit rate 0.88% among 340,000 | AID 493091, 2011;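 active = inhibition above about 50% at 20 µM, limit read from the data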;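 note: plate controls were DMSO wells with enzyme for no effect and wells lacking enzyme for full effect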
Target sequence (Q9GZU7 76-261 limits assumed): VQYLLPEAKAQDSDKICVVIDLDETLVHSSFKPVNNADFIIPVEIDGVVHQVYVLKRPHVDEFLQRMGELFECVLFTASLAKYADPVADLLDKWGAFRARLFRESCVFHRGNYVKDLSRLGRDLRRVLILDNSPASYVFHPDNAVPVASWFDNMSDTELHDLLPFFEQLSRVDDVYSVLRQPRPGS
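Material – SCP-1 phosphatase catalytic domain, residues 76-261 · Buffer or medium – Acidic Tris acetate buffer with magnesium and detergent · Also added – Phospho 17-mer peptide substrate · Compound – single 20 µM dose, 1% DMSO · Times – 45 min room-temperature reaction, 5 min colour, 30 min stabiliser · Technique – Phosphate-binding colour reagent, absorbance read at 630 nm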
FAS-TE conf – FAS thioesterase domain inhibitors, confirmation, biochemical, fluorescence intensity, single concentration; shares compounds with FAS TE block; recombinant FAS-TE, OMFH fluorogenic substrate; inhibition, % at 15 µM; hit rate 45% among 2,300;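 active = compounds inhibiting the enzyme by at least 50% at 15 µM in any one of the replicates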;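 note: 0% = enzyme with DMSO only and 100% = wells lacking enzyme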
Numbers without * were called inactive; x = not tested or not shown.

SMILES | LMPTP block | FAS TE block | SUMO1-SIM PPI | STEP inh | Scp1 inh | FAS-TE conf
CC1(C)C[C@H]2C3=CCC4[C@@]5(C)CC[C@H](O)[C@](C)(CO)C5CC[C@@]4(C)[C@]3(C)CC[C@@]2(C)[C@H](O)[C@@H]1O (some centres not stated) | -1 | 0 | 18 | -3 | -1 | x
C[C@H](CO)N1C[C@H](C)[C@@H](CN(C)S(=O)(=O)c2ccc(F)cc2)Oc2c(NC(=O)Nc3ccc(C(F)(F)F)cc3)cccc2C1=O | 2 | 50* | 4 | 4 | -10 | 47
Cc1ccc2[nH]c(C(=O)N3CCN(C(c4ccccc4)c4ccccc4)CC3)cc2c1 | 0 | 32 | -1 | 0 | 3 | x
Cc1ccc(NC(=O)CSC2=C(C#N)C(c3ccco3)CC(=O)N2)cc1 (configuration not stated) | 1 | -6 | 2 | -5 | -15 | x
CCOC1=C2[C@@H](CN(S(=O)(=O)c3ccc(C)cc3)[C@H]2c2cccc3ccccc23)[C@H]2C(=O)N(c3ccccc3)C(=O)[C@H]2C1 | 1 | 77* | 2 | 2 | x | 14
O=C(NNc1nc(-c2ccccc2)c2cc(Br)ccc2n1)c1ccc(S(=O)(=O)N2CCOCC2)cc1 | 1 | 80* | 3 | 2 | 9 | 20
O=C(CNc1cc(S(=O)(=O)N2CCCC2)ccc1OCC(F)(F)F)Nc1ccc(SC(F)F)cc1 | 3 | 65* | -5 | 1 | -8 | 56*
CSCCC(C(=O)NC(C)(C)C)n1c(-c2ccc(C)cc2)nc2ccccc21 (configuration not stated) | 1 | x | 1 | x | x | x
O=[N+]([O-])c1cccc(NC(=S)N2CCN(c3ccccn3)CC2)c1 | 7 | 17 | -7 | 8 | -8 | x
CCc1ccc(S(=O)(=O)c2nnn3c2nc(NCCNC(C)=O)c2ccccc23)cc1 | 0 | 77* | 17 | 3 | 1 | 79*
C[C@H](NC(=O)C[C@@H]1C=C[C@@H](NC(=O)CN2CCOCC2)[C@@H](CO)O1)c1ccccc1 | -2 | x | 3 | x | x | x
CCn1cc(C(=O)NCc2ccc(Cl)cc2)c(=O)c2cc(S(=O)(=O)N(C)C)ccc21 | 1 | 64* | -1 | 1 | -7 | 77*
O=C(Nc1nc(-c2ccccc2)cs1)c1ccc2c(=O)n3c(nc2c1)CCCCC3 | 3 | 62* | 3 | 1 | 3 | 15
O=S(=O)(NCC[C@@H]1CC[C@H](NS(=O)(=O)c2cccc(F)c2)[C@@H](CO)O1)c1cccc(F)c1 | -2 | x | 11 | x | x | x
CC(C)(O)C#Cc1ccc(N2C(c3ccsc3)=Cc3ccc(F)cc3C2c2c[nH]c3ccccc23)cc1 (configuration not stated) | 3 | 12 | -6 | x | x | x
C=CCSc1ncc(C(=O)OCC)c(N)n1 | 3 | -7 | 2 | -3 | -1 | x
CCOc1ccccc1N(CC)C(=O)c1ccc2c(=O)n3c(nc2c1)CCCCC3 | 0 | 57* | -2 | -1 | 3 | 77*
CCOc1ccc(N2CC(O)=C(c3nc4ccccc4c(=O)[nH]3)C2=N)cc1 | 0 | 3 | 29 | 6 | -2 | x
CC(C)C(=O)Nc1nc(-c2ccc(S(=O)(=O)N3CCOCC3)cc2)cs1 | 1 | 85* | -5 | 0 | -4 | 86*
Cc1ccc(S(=O)(=O)N2C[C@H]3[C@H]4C(=O)N(C5CCCCC5)C(=O)[C@H]4CC(=O)[C@H]3[C@@H]2c2ccccc2Cl)cc1 | 1 | 62* | 2 | 3 | x | -1
O=C(Nc1ccc2c(c1)OCO2)C1CC(=O)N(c2ccc3c(c2)OCCO3)C1 (configuration not stated) | 1 | -1 | 7 | -1 | -12 | x
Cc1ccc(CNC(=O)C(C(=O)NCc2ccc(C)o2)c2ncc(C(F)(F)F)cc2Cl)o1 | -1 | 62* | -1 | 0 | -5 | 7
O=C(Cn1cc([N+](=O)[O-])ccc1=O)N1CCc2ccccc2C1 | -1 | 67* | -17 | 0 | 3 | 69*
O=C(NC(C(=O)N/N=C/c1cc([N+](=O)[O-])ccc1O)c1n[nH]c(=O)c2ccccc12)c1ccccc1 (configuration not stated) | 4 | 67* | 27 | -3 | 17 | 78*
Cc1ccc(NC(=O)c2ccc(-c3nn(C)c(=O)c4ccccc34)cc2)cc1 | 2 | 15 | 1 | 4 | -9 | x
SMILES | LMPTP block | FAS TE block | SUMO1-SIM PPI | STEP inh | Scp1 inh | FAS-TE conf
N#CCCSc1nc(N2CCOCC2)c2c(c1C#N)CCCC2 | 0 | 55* | -1 | 1 | -6 | 62*
O=C(CN1CCc2cc3c(cc2C1)OCCCO3)Nc1c(F)cccc1F | -1 | -1 | 7 | 2 | -6 | x
COc1ccc2cc3cc(C(=O)N4CCCCCC4)oc3nc2c1 | 2 | 74* | -34 | 1 | -4 | 56*
O=C(COc1ccc(/C=N/NC(=O)c2ccccc2Br)cc1)Nc1ccccc1 | 0 | 0 | -4 | -1 | -8 | x
O=C(N/N=C/c1cc([N+](=O)[O-])ccc1O)c1cc(-c2ccccc2)nc2ccccc12 | 2 | 36 | 9 | -1 | -5 | x
COc1ccc2nc3n(c(=O)c2c1)-c1cc2ccccc2cc1C(=O)NC3Cc1ccccc1 (configuration not stated) | 0 | 78* | -4 | -1 | x | 33
Cc1cc(/C=C(\C#N)C(=O)Nc2ccc(Cl)cc2)c(C)n1-c1ccc(N2CCOCC2)c([N+](=O)[O-])c1 | 0 | 79* | -4 | 1 | -6 | 9
CC(=O)COc1ccc2oc(=O)cc(-c3cc4ccccc4o3)c2c1 | 4 | 18 | -39 | 3 | -8 | x
CC(Cc1ccccc1)NC(=O)c1cc([N+](=O)[O-])ccc1Cl (configuration not stated) | -1 | 58* | -16 | 3 | 3 | 70*
O=S(=O)(c1ccc(SCc2ccc(Cl)cc2)nc1)N1CCCC1 | 5 | 54* | -1 | 3 | -14 | 38
Cc1cccc(C)c1-n1nnnc1C1c2ccccc2C(=O)N1C1CC1 (configuration not stated) | -2 | -12 | 0 | x | x | x
CS(=O)(=O)c1ccc(Cl)c(C(=O)NCC2CCCCC2)c1 | -1 | -5 | -2 | 2 | -1 | x
Nc1ccc(C(=O)OCC(=O)N2c3ccccc3Sc3ccccc32)cc1[N+](=O)[O-] | 1 | 66* | -9 | 2 | -14 | 24
O=C(CC1C[C@H](C(=O)N2CCOCC2)[C@@]2(CCC3CCCC3)c3[nH]c4ccccc4c3CCN2C1=O)NCc1cccc(C(F)(F)F)c1 (some centres not stated) | 7 | 61* | 1 | 2 | -8 | 34*
